In general, IC50 refers to the midpoint of a concentration-inhibition curve.

Active and inactive are the calls of the source. The calls are words filed in the database; no cut-off is given here.

The values below come from ChEMBL document CHEMBL2163220 (J Med Chem, 2012).

For assay [1], the system named is LNCaP. In words: Induction of apoptosis in human LNCAP cells assessed as caspase-3 activation incubated for 24 hrs by Western blotting. The assay is classed as functional, cell-based. Put shortly:
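LNCaP cells in complete medium were exposed to DMSO or compound at 1, 2.5 and 5 μM for 24 h. Western blot measured AR, maspin, caspase-3 activation and PARP cleavage, with β-actin as loading control.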
(A western blot detects proteins with antibodies after separation by electrophoresis.)

Assay [2] deals with T1, Glucocorticoid receptor (Homo sapiens) (UniProt P04150).
T1 sequence (whole entry): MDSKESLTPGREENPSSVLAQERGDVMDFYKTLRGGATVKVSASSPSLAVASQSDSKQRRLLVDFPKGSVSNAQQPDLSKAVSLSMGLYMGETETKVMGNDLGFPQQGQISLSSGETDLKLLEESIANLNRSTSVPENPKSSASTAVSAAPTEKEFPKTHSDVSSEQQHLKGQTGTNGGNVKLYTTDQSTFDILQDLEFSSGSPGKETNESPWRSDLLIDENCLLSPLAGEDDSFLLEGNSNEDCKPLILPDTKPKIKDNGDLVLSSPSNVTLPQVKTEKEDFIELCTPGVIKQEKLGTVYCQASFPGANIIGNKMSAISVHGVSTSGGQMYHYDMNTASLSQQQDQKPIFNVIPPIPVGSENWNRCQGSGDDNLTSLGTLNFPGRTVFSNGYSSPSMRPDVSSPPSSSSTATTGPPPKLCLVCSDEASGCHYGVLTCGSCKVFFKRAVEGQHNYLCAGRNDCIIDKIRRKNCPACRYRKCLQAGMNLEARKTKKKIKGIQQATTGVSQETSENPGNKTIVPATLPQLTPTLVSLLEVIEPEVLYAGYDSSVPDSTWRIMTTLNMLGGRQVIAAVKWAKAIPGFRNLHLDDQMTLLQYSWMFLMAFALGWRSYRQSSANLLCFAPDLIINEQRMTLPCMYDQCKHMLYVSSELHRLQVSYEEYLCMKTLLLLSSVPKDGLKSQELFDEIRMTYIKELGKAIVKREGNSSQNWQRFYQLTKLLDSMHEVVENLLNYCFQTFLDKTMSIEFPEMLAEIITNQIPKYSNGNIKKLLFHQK
Kind of assay: Agonist activity at glucocorticoid receptor expressed in human PC3 cells assessed as stimulation of receptor transactivation at 1 uM by luciferase reporter gene assay. Type of assay: functional, cell-based. The conditions noted are these: PC-3. An outline of the steps:
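PC-3 cells express GR endogenously and were transfected only with the MMTV-luc reporter. Compound tested at 1 μM, alone or against transactivation induced by 10 nM dexamethasone. Read-out was luciferase reporter activity.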
(Reporter assays use an easily measured gene product as a stand-in for the process of interest.)

Assay [3] concerns LNCaP. In words: Cytotoxicity against human LNCAP cells incubated for 72 hrs by MTT assay. The assay is classed as functional, cell-based. Put shortly: (§1)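 MTT assay run across a panel of prostate cancer cell lines.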
In general terms: Formazan colour is commonly taken as a measure of viable cells.

The next assay concerns PC-3. Kind of assay: Antagonist activity at androgen receptor ARv7 mutant lacking ligand binding domain expressed in human PC3 cells assessed as reduction in DHT-induced receptor transactivation at 1 uM by luciferase reporter gene assay. Type of assay: cell-based. An outline of the steps:
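AR-v7 (lacks LBD), MMTV-Luc and pRL-TK (Renilla) plasmids transiently transfected into PC-3 cells; cells treated with DMSO vehicle, 0.1 nM DHT, or test compound at 1 μM; transactivation read as luciferase activity (relative luciferase units).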

Assay [4] addresses T2, Progesterone receptor (Homo sapiens) (UniProt P06401).
T2 sequence (whole entry): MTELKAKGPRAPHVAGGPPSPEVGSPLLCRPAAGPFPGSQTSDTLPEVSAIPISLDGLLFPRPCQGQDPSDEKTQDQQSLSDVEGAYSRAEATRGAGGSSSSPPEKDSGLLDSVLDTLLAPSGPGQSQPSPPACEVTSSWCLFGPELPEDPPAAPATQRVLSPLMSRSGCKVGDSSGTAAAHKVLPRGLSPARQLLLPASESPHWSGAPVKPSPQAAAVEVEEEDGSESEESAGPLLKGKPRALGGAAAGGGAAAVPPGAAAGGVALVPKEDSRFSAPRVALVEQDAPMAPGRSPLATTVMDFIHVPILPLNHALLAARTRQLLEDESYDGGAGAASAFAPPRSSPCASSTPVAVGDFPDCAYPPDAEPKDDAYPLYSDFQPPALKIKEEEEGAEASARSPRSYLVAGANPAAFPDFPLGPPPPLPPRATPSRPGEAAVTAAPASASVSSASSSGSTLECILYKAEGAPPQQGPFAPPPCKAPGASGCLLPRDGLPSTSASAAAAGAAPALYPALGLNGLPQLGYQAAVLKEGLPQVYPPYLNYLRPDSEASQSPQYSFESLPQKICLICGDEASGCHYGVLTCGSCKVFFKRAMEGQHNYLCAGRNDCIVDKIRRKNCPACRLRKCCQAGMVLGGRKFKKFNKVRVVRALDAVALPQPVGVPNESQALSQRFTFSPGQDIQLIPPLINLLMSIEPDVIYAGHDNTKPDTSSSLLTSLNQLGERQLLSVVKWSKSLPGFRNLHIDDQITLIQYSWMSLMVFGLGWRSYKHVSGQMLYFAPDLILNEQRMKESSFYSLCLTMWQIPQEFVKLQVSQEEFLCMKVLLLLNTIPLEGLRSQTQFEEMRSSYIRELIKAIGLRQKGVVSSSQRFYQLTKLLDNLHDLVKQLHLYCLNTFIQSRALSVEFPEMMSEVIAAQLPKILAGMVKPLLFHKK
In words: Agonist activity at progesterone receptor in human PC3 cells assessed as stimulation of receptor transactivation at 1 uM by luciferase reporter gene assay. Type of assay: functional, cell-based. The conditions noted are these: PC-3. An outline of the steps:
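PC-3 cells lack detectable PR, so they were cotransfected with a PR expression plasmid and the MMTV-luc reporter. Compound tested at 1 μM, alone or against transactivation induced by 10 nM R5020. Read-out was luciferase reporter activity.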

The next assay concerns CWR22R. In words: Cytotoxicity against human 22Rv1 cells incubated for 72 hrs by MTT assay. Type of assay: functional, cell-based. The conditions noted are these: 22Rv1, 72 h. Put shortly: as §1

Turning to `Cc1coc2c1C(=O)C(=O)c1c-2ccc2c1CCCC2(C)C` [TANSHINONE IIA], the Activity entry with LNCaP [1] is “Dose-dependent effect”. Moreover, the outcome (in assay [2]; in the assay with PC-3; in assay [4]) was inactive. Moreover, the half-maximal inhibitory concentration (IC50) came out at 0.5 µM in the assay on LNCaP [3] and 6.7 µM in the assay with CWR22R.
